PERK inh: blocks human PERK kinase; inhibition, % at 5.6 µM; Q9NZJ5; CHO PERK-DD fusion, SEAP luminescence translation reporter; actives 0.17% (n = 220,000); AID 1416;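 active = inhibition above the mean inhibition of all tested compounds plus 3 SD, set separately per screening campaign, cut at about 2.9% in these data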;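 note: PERK kinase domain activated by AP20187 dimerizer at 100 nM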
STAT3 act: activators of IL-6 induced STAT3 signaling; activation (% of control), % at 5.6 µM; AID 871; U3A cells, IL-6 STAT3-luciferase reporter, luminescence; 100% = signal with IL-6 EC80 alone; actives 0.91% (n = 190,000);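 active = activation above the screen-wide mean of compound activation plus 3 SD, cut at about 130% in these data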
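Detection: reporter luminescence signal / Assay system: STAT1-lacking human U3A cells, STAT3 luciferase reporter / Incubation: compound pre-incubation 1 h before IL-6, then 6 h stimulation at 37 °C / Control set: IL-6-only high control / Read-out: % activation relative to IL-6 control / Probe or stimulus: Interleukin-6, 33 ng/mL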
STAT3 inh: STAT3 signaling inhibition. U3A cells, IL-6 STAT3-luciferase reporter, luminescence; host cell line lacks STAT1. inhibition, % at 5.5 µM. actives 0.89% (n = 190,000);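 active = inhibition above the mean inhibition across all screened compounds plus 3 SD, cut at about 44% in these data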
STAT1 inh-1: STAT1 signaling inhibition. NIH 3T3 STAT1-luciferase reporter, IFN-gamma, luminescence. inhibition, % at 5.5 µM. actives 0.35% (n = 200,000). AID 920;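 active = inhibition above a set limit, the mean inhibition across all tested compounds plus 3 SD, cut at about 34% in these data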
Platelet DG rel: modulates dense granule release in human platelets | human platelet-rich plasma, SFLLRN dense granule ATP release, luminescence | inhibition, %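 (compounds screened at 7.5 µM in platelet-rich plasma)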 | actives 0.22% (n = 300,000) | AID 1663;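 active = mean replicate score, as percent of positive control, at or above 50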
STAT1 inh-2: STAT1 inhibition, confirmation assay | NIH 3T3 STAT1-luciferase reporter, IFN-gamma, luminescence | inhibition, % at 5.5 µM | actives 55% (n = 200) | shares compounds with STAT1 inh-1 | AID 1263;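 active = triplicate mean inhibition exceeding the hit cutoff computed for the primary STAT1 screen, cut at about 35% in these data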
NFkB inh STAT1ct: inhibits NF-kappaB, counter-screen to STAT1 inhibitors | inhibition, % at 5.7 µM | AID 1303 | shares compounds with STAT1 inh-1 | actives 30% (n = 200) | HEK293T NF-kB luciferase reporter, TNF-alpha induced, luminescence;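 active = inhibition above the mean of solvent-only control wells plus 3 SD of those wells, cut at about 15% in these data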
STAT3 inh 2: counter-screen for STAT1 inhibitors: STAT3 inhibition; shares compounds with STAT1 inh-1; U3A cells, IL-6 STAT3 luciferase reporter, luminescence; cells lacking STAT1; inhibition, % at 5.7 µM; actives 20% (n = 200); AID 1310;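 active = inhibition above the mean of solvent-only control wells plus 3 SD, set per campaign, cut at about 25% in these data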
A number is an active result; – = inactive; · = no result given. In the library only some 1.4% were active in any assay of this set; here they are far more common.

SMILES	PERK inh	STAT3 act	STAT3 inh	STAT1 inh-1	Platelet DG rel	STAT1 inh-2	NFkB inh STAT1ct	STAT3 inh 2
COc1ccc(NC(=O)C2CCN(c3cc(-c4ccccc4)nc4ncnn34)CC2)cc1OC	–	–	–	42.5	·	52.7	19.0	35.9
CCCCn1c(=NC(=O)c2ccco2)c(C(=O)OCC)cc2c(=O)n3ccccc3nc21	–	–	–	–	–	·	·	·
CC1Sc2ccc(S(=O)(=O)CCC(=O)NC3CCCCC3C)cc2NC1=O (stereo not drawn)	·	·	·	·	–	·	·	·
CN(C)c1ccc(/C=N/NC(=O)c2sccc2-n2cccc2)cc1	–	–	–	–	–	·	·	·
CCOC(=O)N1CCN(C(=O)/C=C/c2c(C)nn(-c3ccc(F)cc3)c2Cl)CC1	–	–	–	61.9	–	39.7	–	–
O=C(O)c1cccc(N/N=C/c2cccs2)c1	–	–	–	60.0	–	43.4	79.4	–
COc1ccccc1C(=O)NCCc1c(C)[nH]c2c(C)ccc(F)c12	–	–	–	–	–	·	·	·
CCCS(=O)(=O)c1nnnn1-c1cccc(OC)c1	–	–	–	45.6	–	51.5	23.6	–
CN(Cc1cccs1)C(=O)Cn1cnc2ccccc2c1=O	–	–	–	–	–	·	·	·
O=C(c1ccc2c(c1)N(Cc1ccccc1)C(=O)c1ccccc1S2)N1CCCC1	–	–	–	52.4	–	45.1	–	–
O=C(Nc1cccnc1)c1ccc(-c2ccccc2)cc1	–	–	–	–	–	·	·	·
Cc1cc(NC(=O)CCCS(=O)(=O)c2nc(-c3cccs3)cc(C(F)(F)F)n2)no1	–	–	–	47.2	–	47.5	–	–
Nc1ncnc2c1ncn2[C@@H]1O[C@H](CO)C[C@H]1O	·	·	·	·	–	·	·	·
O=C(c1ccco1)N1CCN(c2ncnc3c2[nH]c2ccccc23)CC1	–	–	–	43.5	–	46.9	–	–
CN(CC(=O)Nc1ccccc1Cl)C(=O)c1cccc(S(=O)(=O)N2CCN(Cc3ccccc3)CC2)c1	·	·	·	·	–	·	·	·
CCOC(=O)C(=CNc1cc(C)nn1-c1ccccc1)C(=O)OCC	–	–	–	52.4	–	46.1	–	–
COc1ccc(C(=O)CSc2nc(C(C)(C)C)nc3ccccc23)cc1	–	–	–	–	–	·	·	·
O=C(c1ccc2oc(CCc3ccccc3)nc2c1)N1CCC(O)CC1	·	·	·	·	–	·	·	·

Compound activity: PubChem BioAssay, several laboratories
